Source: ChEMBL document CHEMBL1926577, “Novel 1,3,4-heterodiazole analogues: synthesis and in-vitro antitumor activity” (2012)

Columns and labels:
Assay type in all cases: functional
[1] = tested on: SK-MEL-28; experiment: Growth inhibition of human SK-MEL-28 cells at 10 uM after 48 hrs by coulter counter method; settings: SK-MEL-28, 48 h, read-out: GI
How it was run: (§1)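 NCI 60-cell-line panel, single dose. Compound dissolved first in DMSO, then diluted in phosphate-buffered saline so that every final dilution held under 1% DMSO. Duplicate wells received cells at 6 × 10⁴ cells/ml. Controls held PBS/DMSO at the same dilution. Plates were incubated 48 h at 37 °C under 5% CO₂. Cells were then diluted 10-fold in saline and counted on a Coulter counter, with counts corrected for the dilution. Results are given as percent growth inhibition.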

[2] = tested on: HL-60(TB); experiment: Growth inhibition of human HL-60(TB) cells at 10 uM after 48 hrs by coulter counter method; settings: HL-60, 48 h, read-out: GI
How it was run: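 Single-dose screen on the NCI 60-line panel (leukemia subpanel). Compound is dissolved in DMSO and diluted in PBS, with final DMSO below 1%. Duplicate wells hold 6 × 10⁴ cells/ml at 37 °C, 5% CO₂, for 48 h. Cells are counted by Coulter counter after 10-fold saline dilution. Read-out is percent growth versus PBS/DMSO controls, expressed as % growth inhibition.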

[3] = tested on: CCRF-CEM; experiment: Growth inhibition of human CCRF-CEM cells at 10 uM after 48 hrs by coulter counter method; settings: read-out: GI; how it was run: as §1
[4] = tested on: SNB-19; experiment: Growth inhibition of human SNB19 cells at 10 uM after 48 hrs by coulter counter method; settings: SNB-19, 48 h, read-out: GI; how it was run: as §1
[5] = tested on: NCI-H23; experiment: Growth inhibition of human NCI-H23 cells at 10 uM after 48 hrs by coulter counter method; settings: NCI-H23, 48 h, read-out: GI; how it was run: as §1
[6] = tested on: SF-295; experiment: Growth inhibition of human SF295 cells at 10 uM after 48 hrs by coulter counter method; settings: SF-295, 48 h, read-out: GI; how it was run: as §1
[7] = tested on: A498; experiment: Growth inhibition of human A498 cells at 10 uM after 48 hrs by coulter counter method; settings: A498, 48 h, read-out: GI; how it was run: as §1
[8] = tested on: U-251; experiment: Growth inhibition of human U251 cells at 10 uM after 48 hrs by coulter counter method; settings: U-251, 48 h, read-out: GI; how it was run: as §1
[9] = tested on: SN12C; experiment: Growth inhibition of human SN12C cells at 10 uM after 48 hrs by coulter counter method; settings: read-out: GI; how it was run: as §1
[10] = tested on: Malme-3M; experiment: Growth inhibition of human MALME-3M cells at 10 uM after 48 hrs by coulter counter method; settings: read-out: GI; how it was run: as §1
[11] = tested on: NCI-H322M; experiment: Growth inhibition of human NCI-H322M cells at 10 uM after 48 hrs by coulter counter method; settings: read-out: GI; how it was run: as §1
[12] = tested on: PC-3; experiment: Growth inhibition of human PC3 cells at 10 uM after 48 hrs by coulter counter method; settings: PC-3, 48 h, read-out: GI; how it was run: as §1
[13] = tested on: ACHN; experiment: Growth inhibition of human ACHN cells at 10 uM after 48 hrs by coulter counter method; settings: read-out: GI; how it was run: as §1
[14] = tested on: NCI-H522; experiment: Growth inhibition of human NCI-H522 cells at 10 uM after 48 hrs by coulter counter method; settings: NCI-H522, 48 h, read-out: GI; how it was run: as §1
[15] = tested on: SF-268; experiment: Growth inhibition of human SF268 cells at 10 uM after 48 hrs by coulter counter method; settings: SF-268, 48 h, read-out: GI; how it was run: as §1
[16] = tested on: SK-MEL-2; experiment: Growth inhibition of human SK-MEL-2 cells at 10 uM after 48 hrs by coulter counter method; settings: SK-MEL-2, 48 h, read-out: GI; how it was run: as §1
[17] = tested on: UACC-257; experiment: Growth inhibition of human UACC257 cells at 10 uM after 48 hrs by coulter counter method; settings: UACC-257, 48 h, read-out: GI; how it was run: as §1
[18] = tested on: K562; experiment: Growth inhibition of human K562 cells at 10 uM after 48 hrs by coulter counter method; settings: K562, 48 h, read-out: GI; how it was run: as §1
[19] = tested on: TK-10; experiment: Growth inhibition of human TK10 cells at 10 uM after 48 hrs by coulter counter method; settings: TK-10, 48 h, read-out: GI; how it was run: as §1
[20] = tested on: M14; experiment: Growth inhibition of human M14 cells at 10 uM after 48 hrs by coulter counter method; settings: M14, 48 h, read-out: GI; how it was run: as §1
[21] = tested on: 786-0; experiment: Growth inhibition of human 786-0 cells at 10 uM after 48 hrs by coulter counter method; settings: 786-0, 48 h, read-out: GI; how it was run: as §1
[22] = tested on: NCI-H226; experiment: Growth inhibition of human NCI-H226 cells at 10 uM after 48 hrs by coulter counter method; settings: NCI-H226, 48 h, read-out: GI; how it was run: as §1
[23] = tested on: UO-31; experiment: Growth inhibition of human UO31 cells at 10 uM after 48 hrs by coulter counter method; settings: UO-31, 48 h, read-out: GI; how it was run: as §1
[24] = tested on: UACC-62; experiment: Growth inhibition of human UACC62 cells at 10 uM after 48 hrs by coulter counter method; settings: UACC-62, 48 h, read-out: GI; how it was run: as §1
[25] = tested on: NCI/ADR-RES; experiment: Growth inhibition of human NCI/ADR-RES cells at 10 uM after 48 hrs by coulter counter method; settings: read-out: GI; how it was run: as §1
[26] = tested on: OVCAR-8; experiment: Growth inhibition of human OVCAR8 cells at 10 uM after 48 hrs by coulter counter method; settings: OVCAR-8, 48 h, read-out: GI; how it was run: as §1
[27] = tested on: MOLT-4; experiment: Growth inhibition of human MOLT4 cells at 10 uM after 48 hrs by coulter counter method; settings: MOLT-4, 48 h, read-out: GI; how it was run: as §1
[28] = tested on: T47D; experiment: Growth inhibition of human T47D cells at 10 uM after 48 hrs by coulter counter method; settings: read-out: GI; how it was run: as §1
[29] = tested on: SR; experiment: Growth inhibition of human SR cells at 10 uM after 48 hrs by coulter counter method; settings: read-out: GI; how it was run: as §1
[30] = tested on: HT-29; experiment: Growth inhibition of human HT-29 cells at 10 uM after 48 hrs by coulter counter method; settings: HT-29, 48 h, read-out: GI; how it was run: as §1
[31] = tested on: KM12; experiment: Growth inhibition of human KM12 cells at 10 uM after 48 hrs by coulter counter method; settings: KM12, 48 h, read-out: GI; how it was run: as §1
[32] = tested on: EKVX; experiment: Growth inhibition of human EKVX cells at 10 uM after 48 hrs by coulter counter method; settings: read-out: GI; how it was run: as §1
[33] = tested on: CAKI-1; experiment: Growth inhibition of human Caki1 cells at 10 uM after 48 hrs by coulter counter method; settings: CAKI-1, 48 h, read-out: GI; how it was run: as §1
[34] = tested on: MDA-MB-468; experiment: Growth inhibition of human MDA-MB-468 cells at 10 uM after 48 hrs by coulter counter method; settings: MDA-MB-468, 48 h, read-out: GI; how it was run: as §1
[35] = tested on: HCT-15; experiment: Growth inhibition of human HCT15 cells at 10 uM after 48 hrs by coulter counter method; settings: HCT-15, 48 h, read-out: GI; how it was run: as §1
[36] = tested on: SK-MEL-5; experiment: Growth inhibition of human SK-MEL-5 cells at 10 uM after 48 hrs by coulter counter method; settings: SK-MEL-5, 48 h, read-out: GI; how it was run: as §1
[37] = tested on: A549; experiment: Growth inhibition of human A549 cells at 10 uM after 48 hrs by coulter counter method; settings: A549, 48 h, read-out: GI; how it was run: as §1
[38] = tested on: SNB-75; experiment: Growth inhibition of human SNB75 cells at 10 uM after 48 hrs by coulter counter method; settings: SNB-75, 48 h, read-out: GI; how it was run: as §1
[39] = tested on: BT-549; experiment: Growth inhibition of human BT549 cells at 10 uM after 48 hrs by coulter counter method; settings: BT-549, 48 h, read-out: GI; how it was run: as §1
[40] = tested on: RPMI-8226; experiment: Growth inhibition of human RPMI8226 cells at 10 uM after 48 hrs by coulter counter method; settings: RPMI-8226, 48 h, read-out: GI; how it was run: as §1
[41] = tested on: MDA-MB-435; experiment: Growth inhibition of human MDA-MB-435 cells at 10 uM after 48 hrs by coulter counter method; settings: MDA-MB-435, 48 h, read-out: GI; how it was run: as §1
[42] = tested on: MCF7; experiment: Growth inhibition of human MCF7 cells at 10 uM after 48 hrs by coulter counter method; settings: MCF7, 48 h, read-out: GI; how it was run: as §1
[43] = tested on: IGROV-1; experiment: Growth inhibition of human IGROV1 cells at 10 uM after 48 hrs by coulter counter method; settings: IGROV-1, 48 h, read-out: GI; how it was run: as §1
[44] = tested on: HCT-116; experiment: Growth inhibition of human HCT116 cells at 10 uM after 48 hrs by coulter counter method; settings: HCT-116, 48 h, read-out: GI; how it was run: as §1
[45] = tested on: LOX IMVI; experiment: Growth inhibition of human LOXIMVI cells at 10 uM after 48 hrs by coulter counter method; settings: read-out: GI; how it was run: as §1

Structure (SMILES): NC1=CC(N)=NC2SC(c3ccccc3)=NN12 (stereo not given)
- inhibition of growth at 10 µM [1]: < 10%
- inhibition of growth at 10 µM [2]: < 10%
- inhibition of growth at 10 µM [3]: < 10%
- inhibition of growth at 10 µM [4]: < 10%
- inhibition of growth at 10 µM [5]: < 10%
- inhibition of growth at 10 µM [6]: < 10%
- inhibition of growth at 10 µM [7]: < 10%
- inhibition of growth at 10 µM [8]: < 10%
- inhibition of growth at 10 µM [9]: < 10%
- inhibition of growth at 10 µM [10]: < 10%
- inhibition of growth at 10 µM [11]: < 10%
- inhibition of growth at 10 µM [12]: < 10%
- inhibition of growth at 10 µM [13]: < 10%
- inhibition of growth at 10 µM [14]: < 10%
- inhibition of growth at 10 µM [15]: < 10%
- inhibition of growth at 10 µM [16]: < 10%
- inhibition of growth at 10 µM [17]: 16.4%
- inhibition of growth at 10 µM [18]: < 10%
- inhibition of growth at 10 µM [19]: < 10%
- inhibition of growth at 10 µM [20]: < 10%
- inhibition of growth at 10 µM [21]: < 10%
- inhibition of growth at 10 µM [22]: < 10%
- inhibition of growth at 10 µM [23]: 36.6%
- inhibition of growth at 10 µM [24]: < 10%
- inhibition of growth at 10 µM [25]: < 10%
- inhibition of growth at 10 µM [26]: < 10%
- inhibition of growth at 10 µM [27]: < 10%
- inhibition of growth at 10 µM [28]: < 10%
- inhibition of growth at 10 µM [29]: < 10%
- inhibition of growth at 10 µM [30]: < 10%
- inhibition of growth at 10 µM [31]: < 10%
- inhibition of growth at 10 µM [32]: < 10%
- inhibition of growth at 10 µM [33]: 10.7%
- inhibition of growth at 10 µM [34]: < 10%
- inhibition of growth at 10 µM [35]: < 10%
- inhibition of growth at 10 µM [36]: < 10%
- inhibition of growth at 10 µM [37]: < 10%
- inhibition of growth at 10 µM [38]: 11.6%
- inhibition of growth at 10 µM [39]: < 10%
- inhibition of growth at 10 µM [40]: < 10%
- inhibition of growth at 10 µM [41]: < 10%
- inhibition of growth at 10 µM [42]: < 10%
- inhibition of growth at 10 µM [43]: 15.8%
- inhibition of growth at 10 µM [44]: < 10%
- inhibition of growth at 10 µM [45]: < 10%
